High-throughput results (PubChem BioAssay)
GRK2 inh = compounds blocking aptamer binding on GRK2 – biochemical, human GRK2, bead flow cytometry, HTS, primary screen | inhibition of aptamer binding, % at 10 µM | actives 0.59% (n = 330,000) | FAM-aptamer displacement from GRK2 | Beta-adrenergic receptor kinase 1 (Homo sapiens), P25098;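 active = inhibition of aptamer binding above 40%, roughly 3 SD of noise, on plates passing a quality check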;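 note: median bead fluorescence of bound FAM aptamer so fluorescent compounds give negative values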
Arr AP2 block = inhibitors of beta-arrestin/AP2 binding, primary screen, biochemical, GPCR trafficking, flow cytometry; AID 504490, 2011; actives 0.31% (n = 340,000); inhibition, % at 10 µM; FITC-arrestin peptide / GST-AP2 beads; AP2 beta2 appendage carries R879A mutation;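 active = inhibition above a set limit, near 3 SD of compounds lacking own fluorescence, cut at about 54% in these data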;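 note: plate controls were DMSO wells for no effect and 5 µM unlabelled arrestin peptide for full effect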
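System: GST-AP2 R879A bound to glutathione beads, E. coli-expressed. Also added: 50 nM FITC-arrestin peptide. Schedule: compound with beads 12 min RT, then probe 1 h RT. Signal: bead flow cytometry, FITC channel. Read-out basis: percent response.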
NTR1 ag = agonists of human NTR1, primary screen, imaging, U2OS cells, beta-arrestin-GFP, high content; actives 0.17% (n = 330,000); Neurotensin receptor type 1 (Homo sapiens), P30989; activation, % at 20 µM; AID 493036, 2011; NTR1-U2OS beta-arrestin-GFP spot imaging, agonist mode;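 active = activation at or above 40% of the spot to cytoplasm intensity ratio, with at least 20 cells analyzed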;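 note: 0% = DMSO without peptide and 100% = 100 nM NTR1 peptide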
Target sequence (P30989 whole entry, looked up): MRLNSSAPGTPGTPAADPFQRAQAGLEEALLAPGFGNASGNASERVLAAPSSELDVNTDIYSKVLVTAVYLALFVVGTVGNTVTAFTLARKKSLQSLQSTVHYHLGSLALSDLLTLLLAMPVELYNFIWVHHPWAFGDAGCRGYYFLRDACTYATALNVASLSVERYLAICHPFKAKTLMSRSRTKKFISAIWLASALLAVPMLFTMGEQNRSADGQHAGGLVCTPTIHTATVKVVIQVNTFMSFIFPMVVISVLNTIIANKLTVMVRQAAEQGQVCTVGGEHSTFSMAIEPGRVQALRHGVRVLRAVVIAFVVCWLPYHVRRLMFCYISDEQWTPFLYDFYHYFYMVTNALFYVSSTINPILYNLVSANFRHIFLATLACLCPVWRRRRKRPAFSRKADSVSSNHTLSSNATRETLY
Beta2AR agonist = beta2AR agonists driving receptor internalization, primary screen, cell-based, FAP fluorogen, flow cytometry | Beta-2 adrenergic receptor (Homo sapiens), P07550 | Am2.2-beta2AR cells | response, % (test concentration not listed) | actives 0.43% (n = 340,000) | AID 504454, 2011;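 active = response above a set limit, near 3 SD of response in nonfluorescent compounds, cut at about 42% in these data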
TAG inh = inhibitors of triacylglycerol accumulation, primary screen, cell-based, uHTS, fluorescence, H9c2; AID 651582, 2012; inhibition, % at 12.5 µM; H9c2 cells, Nile Red lipid (TAG) fluorescence; cells loaded with 200 µM oleic acid; actives 0.66% (n = 230,000);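 active = pattern-corrected inhibition of lipid staining of at least 50% with the nuclear-stain viability signal not falling by more than 50%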;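 note: 0% = DMSO wells and 100% = triacsin C control wells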
Lipid droplet = inhibitors of hepatocyte lipid droplet formation, primary screen, imaging, high-throughput imaging, BODIPY stain. AML12 mouse hepatocytes, oleate lipid droplets. AID 1656, 2009. actives 0.4% (n = 240,000). inhibition, % at 6.5 µM;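 active = lipid droplet intensity inhibited by at least 50%, with more than 500 cells counted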
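Technique: fluorescence imaging, 20x objective, two fields per well / Assay system: AML12 hepatocytes (mouse) / Measure: % inhibition of lipid droplet signal / Doses: 6.5 µM single-point dosing / Incubation: overnight exposure / Reagent: 100 µM oleic acid challenge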
GRK2 inh confirm = GRK2 aptamer-displacing inhibitors, retest, confirmation, biochemical, cherry pick 1, bead flow cytometry. actives 4% (n = 2,000). AID 504451, 2011. bead-bound GRK2, FAM-aptamer displacement. aptamer displacement, % at 10 µM. shares compounds with GRK2 inh;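 active = aptamer displacement above 40%, near three times the noise of non-fluorescent compounds, on plates passing quality checks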;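 note: negative values mostly reflect intrinsic compound fluorescence rather than true enhancement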
Aptamer quench = quenches fluorescent RNA aptamer, GRK2 hit artifact; shares compounds with GRK2 inh; 110 tested, under 10 active; Fluorescent RNA aptamer beads, quenching, flow cytometry; hits give high values; AID 504521; fluorescence change (kMESF span), kMESF (concentration not given with the values);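 active = compounds whose bead fluorescence drops by more than 37 kMESF across the dose range, marking them as dye quenchers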
Aptamer quench SP = counter-screen for GRK2 aptamer inhibitors: fluorescent aptamer quenchers. shares compounds with GRK2 inh. Carboxyfluorescein RNA aptamer on beads, flow cytometry quenching; hits give low values. fluorescence response (% of DMSO), % at 10 µM. 2,000 tested, under 10 active. AID 504580;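 active = compounds that quench the bead-bound fluorescent RNA probe, cutting fluorescence to under half of the solvent control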;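 note: counterscreen run without GRK2 so only probe quenching by compound is measured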
GRK2 confirm 2 = GRK2 aptamer-displacing inhibitors, hit retest, confirmation, biochemical, cherry pick 2, bead flow cytometry | 360 tested, under 10 active | inhibition of aptamer binding, % at 10 µM | AID 504782, 2011 | bead-bound GRK2, FAM-aptamer displacement | shares compounds with GRK2 inh;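 active = inhibition of aptamer binding above 40%, about triple the noise seen with nonglowing compounds, on plates passing quality control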;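 note: negative values mostly come from compounds that fluoresce themselves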
FAM quench SP = counter-screen for GRK2 binding hits: quenchers of fluorescent RNA aptamer; 360 tested, under 10 active; carboxyfluorescein RNA aptamer beads, flow cytometry quenching; hits give low values; fluorescence response vs DMSO, % at 10 µM; shares compounds with GRK2 inh;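 active = response vs DMSO under 50%, meaning signal dropped by over half, treated as fluorescence quencher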;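 note: labelled aptamer on streptavidin beads without GRK2 as a quench counter-screen; 100% = bead fluorescence of DMSO wells and lower means quenching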
* = called active by the depositor. Rows were chosen to be rich in hits. Some 2% of all compounds tested hit in one or more screens of this group.

For Cc1cc(NC(=O)CSc2nnc3ccccn23)no1 the results were GRK2 inh 3.0, Arr AP2 block 8.3, NTR1 ag 0.9, Beta2AR agonist -7.8, TAG inh 1.5 and Lipid droplet 0.0.
CC(C(=O)N(C)C1CCCCC1)N1CCC(C(N)=O)CC1 (configuration not stated) was read as GRK2 inh 3.0, Arr AP2 block -6.7, NTR1 ag 3.8, Beta2AR agonist -1.2 and Lipid droplet 6.7.
For CC1(C)Cc2ccccc2-c2nnc(-c3cccnc3)n21 the results were GRK2 inh 100.0*, Arr AP2 block 21.1, NTR1 ag -0.6, Beta2AR agonist 8.9, GRK2 confirm 2 -7.6 and FAM quench SP 97.0.
Cc1ccccc1-n1ccnc1SCC(=O)NC1CCCC1 was read as GRK2 inh 49.0*, Arr AP2 block -13.7, NTR1 ag -1.5, Beta2AR agonist -6.7, Lipid droplet -2.5, GRK2 inh confirm 1.7 and Aptamer quench SP 99.6.
For C=C(C)CCOC(=O)C(CC(=O)O)NCc1ccco1 (configuration not stated) the results were GRK2 inh 43.0*, Arr AP2 block 6.0, NTR1 ag 0.2, Beta2AR agonist -0.9, TAG inh 2.3, GRK2 inh confirm 9.4 and Aptamer quench SP 149.3.
Screening O=C(CS(=O)(=O)c1cccc(C(F)(F)F)c1)Nc1ccccc1Cl returned GRK2 inh 1.0, Arr AP2 block 3.7, NTR1 ag -0.8, Beta2AR agonist 2.2, GRK2 confirm 2 -5.2 and FAM quench SP 107.0.
For COc1ccc(/C=C2\SC(=S)N(CCCC(=O)N3CCCCC3CCO)C2=O)cc1 (configuration not stated) the results were GRK2 inh 0.0, Arr AP2 block 15.2, NTR1 ag 4.8, Beta2AR agonist 1.5 and Lipid droplet -16.2.
For COc1ccc(N(Cc2ccccc2)S(=O)(=O)c2cccc(C(=O)NCC3CCCO3)c2)cc1 (configuration not stated) the results were Arr AP2 block 27.3, NTR1 ag 3.2, Beta2AR agonist 17.1 and TAG inh 4.6.
Cc1cccc(-c2nc(CN3CCCC(C(=O)NC4CCCCCC4)C3)c(C)o2)c1 (configuration not stated) was read as GRK2 inh 3.0, Arr AP2 block 21.4, NTR1 ag 10.7, Beta2AR agonist 4.1, TAG inh 11.0, GRK2 inh confirm -4.3 and Aptamer quench SP 102.6.
`CCOc1cc2[nH]c(=S)n(CCc3ccc(OC)c(OC)c3)c(=O)c2cc1OCC` gave GRK2 inh 0.0, Arr AP2 block 0.7, NTR1 ag 18.2, Beta2AR agonist 30.9 and Lipid droplet -32.6.
For COc1cc(C2C(=O)N(C3CCCC3)CC(=O)N2Cc2ccco2)ccc1OC(C)C (configuration not stated) the results were GRK2 inh 58.0*, Arr AP2 block -5.0, NTR1 ag 0.0, Beta2AR agonist -4.5, GRK2 inh confirm -1.3 and Aptamer quench SP 98.9.
Screening Cc1ccc(NC(=O)CCN2CCOCC2)cc1C returned GRK2 inh 0.0, Arr AP2 block -5.6, NTR1 ag 0.6, Beta2AR agonist -6.1 and Lipid droplet 2.3.
`CC(=O)c1ccc(NC(=O)c2cccc(N3C(=O)c4ccccc4C3=O)c2)cc1` gave GRK2 inh 48.0*, Arr AP2 block -7.2, NTR1 ag -0.8, Beta2AR agonist 81.2*, TAG inh -20.9, Lipid droplet -1.3, GRK2 confirm 2 -254.4 and FAM quench SP 101.0.
O=C(NCc1cccs1)c1cc(-c2ccc(O)cc2)on1 was read as GRK2 inh 79.0*, Arr AP2 block 13.0, NTR1 ag 2.1, Beta2AR agonist 3.1, TAG inh -12.1, Lipid droplet 39.3, GRK2 inh confirm -2.9 and Aptamer quench SP 98.2.
O=C(N/N=C/c1cc([N+](=O)[O-])ccc1N1CCCCCC1)c1ccccn1 was read as GRK2 inh 84.0*, Arr AP2 block 8.1, NTR1 ag 3.7, Beta2AR agonist 2.5, TAG inh -12.3, Lipid droplet -22.9, GRK2 inh confirm 2.4 and Aptamer quench SP 97.4.
COc1ccc(Cl)cc1N1C(=O)[C@@H]2C(c3cccc(OC)c3OC)=NO[C@@H]2C1=O was read as GRK2 inh 6.0, Arr AP2 block 9.2, NTR1 ag -0.7, Beta2AR agonist 2.5, TAG inh 0.7, GRK2 confirm 2 7.6 and FAM quench SP 102.0.
For CN1C[C@@H]2[C@@H]3C(=O)N(C)C(=O)[C@@H]3[C@](C)(C1=O)N2C(=O)c1ccc(Cl)cc1 the results were Arr AP2 block -7.7, Beta2AR agonist 5.4 and TAG inh -15.4.
For CCOC(=O)c1ccc(N(CC2CO2)S(=O)(=O)c2ccc(C)cc2)cc1 (configuration not stated) the results were Arr AP2 block 2.3, Beta2AR agonist -4.5 and TAG inh -14.6.
For CCc1nnc(NC(=O)c2cccc(S(=O)(=O)N3CCCCC3)c2)s1 the results were GRK2 inh 95.0*, Arr AP2 block -9.1, NTR1 ag -0.8, Beta2AR agonist 13.8, TAG inh -3.4, Lipid droplet -21.2, GRK2 confirm 2 -8.8 and FAM quench SP 99.0.
CCN(CC)CCCN=C1N[C@@H](c2cccc(F)c2)C(C(=O)OC)=C(C)N1Cc1ccccc1 was read as GRK2 inh 51.0*, Arr AP2 block -9.8, NTR1 ag 5.1, Beta2AR agonist 65.9*, TAG inh 94.1, GRK2 confirm 2 0.7 and FAM quench SP 100.0.
For COCc1nnc(NC(=O)CCS(=O)(=O)c2ccccc2)s1 the results were GRK2 inh 6.0, Arr AP2 block 5.7, NTR1 ag 3.0, Beta2AR agonist -1.3, Lipid droplet -17.2, GRK2 inh confirm 6.8 and Aptamer quench SP 98.4.
